Source: paper PMC12573768 (RSC Advances, 2025)
Where two headings read alike, the source gives them in different places.

Experiments:
[1] = system: fructosamine formation in BSA-fructose model; experiment: Fructosamine inhibition, NBT assay, BSA-fructose model; format: biochemical; settings: 50 °C 24 hours
Procedure, shortened: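 Test compound and BSA-fructose solution mixed 1:1 and incubated at 50 °C for 24 h, with aminoguanidine as positive control. Incubated mixture was treated with 300 μM NBT in 0.1 M sodium carbonate, pH 10.6, at 37 °C for 15 min, then absorbance read at 530 nm. Inhibition was calculated with control and sample blanks. Run in triplicate; mean ± SEM.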

[2] = system: AGEs formation in BSA-fructose model; experiment: AGEs inhibition, fluorescence, BSA-fructose model; format: biochemical; settings: 50 °C 24 hours
Procedure, shortened: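 Test compound and BSA-fructose solution mixed 1:1 and incubated at 50 °C for 24 h, with aminoguanidine as positive control. An aliquot of the mixture was diluted fivefold and fluorescence read at excitation 375 nm and emission 440 nm. Inhibition was calculated from control, control blank, sample and sample blank intensities. Run in triplicate; IC50 derived; mean ± SEM.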

[3] = Free radical scavenging activity; settings: for IC50: read-out: (IC50 ± SEM) Antioxidant activity (DPPH radical)
Procedure, shortened: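 Test compound in DMSO mixed with 0.2 mM DPPH in 95% methanol (1:3 by volume) and held 1 h in the dark at room temperature. Absorbance read at 517 nm; scavenging calculated relative to control, with ascorbic acid as reference. IC50 from non-linear regression; triplicate; mean ± SEM.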

α-glucosidase [4] = biological target: T1, α-glucosidase (Saccharomyces cerevisiae, UniProt P53341); experiment: α-Glucosidase inhibitory activity; format: biochemical
T1 sequence (P53341 whole entry): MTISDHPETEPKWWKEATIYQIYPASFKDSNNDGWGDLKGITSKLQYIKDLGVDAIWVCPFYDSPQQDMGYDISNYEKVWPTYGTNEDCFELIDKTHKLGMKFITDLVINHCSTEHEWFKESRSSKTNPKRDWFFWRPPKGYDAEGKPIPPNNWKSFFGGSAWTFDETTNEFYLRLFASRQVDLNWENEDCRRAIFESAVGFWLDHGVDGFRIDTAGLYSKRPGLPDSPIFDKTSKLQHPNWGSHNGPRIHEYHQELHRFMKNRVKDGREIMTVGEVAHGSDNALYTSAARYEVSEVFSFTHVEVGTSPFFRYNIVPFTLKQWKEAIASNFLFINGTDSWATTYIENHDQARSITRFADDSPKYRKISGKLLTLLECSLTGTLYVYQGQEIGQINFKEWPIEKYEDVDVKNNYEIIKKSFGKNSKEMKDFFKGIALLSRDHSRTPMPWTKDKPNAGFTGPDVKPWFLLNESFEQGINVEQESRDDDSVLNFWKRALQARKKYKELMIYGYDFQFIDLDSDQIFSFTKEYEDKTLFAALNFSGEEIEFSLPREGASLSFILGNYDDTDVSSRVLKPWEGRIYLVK

[5] = biological target: T2, porcine pancreatic α-amylase (Sus scrofa, UniProt P00690); experiment: α-Amylase inhibitory activity; format: biochemical
T2 sequence (P00690 16-511): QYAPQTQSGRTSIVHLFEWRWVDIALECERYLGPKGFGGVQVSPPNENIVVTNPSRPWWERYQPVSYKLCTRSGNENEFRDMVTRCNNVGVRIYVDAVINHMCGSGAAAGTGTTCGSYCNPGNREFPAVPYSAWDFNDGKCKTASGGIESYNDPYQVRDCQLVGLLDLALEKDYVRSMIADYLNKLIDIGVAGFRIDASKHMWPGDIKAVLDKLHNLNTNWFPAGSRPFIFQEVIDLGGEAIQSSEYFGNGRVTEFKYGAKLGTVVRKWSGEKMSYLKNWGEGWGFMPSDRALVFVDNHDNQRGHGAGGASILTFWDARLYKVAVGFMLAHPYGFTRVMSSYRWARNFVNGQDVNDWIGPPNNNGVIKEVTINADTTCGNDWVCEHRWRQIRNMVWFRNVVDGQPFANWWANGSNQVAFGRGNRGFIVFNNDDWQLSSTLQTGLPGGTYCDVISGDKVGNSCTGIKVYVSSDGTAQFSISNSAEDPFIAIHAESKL

3T3-L1 cells = experiment: MTT cytotoxicity assay; format: cell-based; settings: 3T3-L1, up to 50 μM, 12 hours
Procedure, shortened: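 3T3-L1 cells grown in DMEM with 10% FBS, 1% penicillin–streptomycin and 0.2% amphotericin at 37 °C, 5% CO2. Seeded at 2.0 × 10^4 cells/well overnight, PBS-washed, then exposed to test compound (0–50 μM in DMEM) for 12 h. After washing, 0.05% MTT in DMEM for 3 h; formazan dissolved in DMSO and read at 590 nm (reference 620 nm). IC50 by non-linear regression; triplicate.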

[6] = Stability under physiological conditions; format: physicochemical; settings: 200 μM, 1X PBS pH 7.4, 37 °C, 10 days
Procedure, shortened: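 Test compound at 200 μM in 1X PBS, pH 7.4, incubated at 37 °C. A sample taken immediately was extracted three times with ethyl acetate, evaporated and stored at −20 °C; a second sample was extracted likewise after 10 days. Both residues were analysed by LC-MS on a C18 column.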

C57BL/KsJ-db/db mice = settings: Jung et al. ref 52; cited from earlier work
[7] = in vivo study by Wang et al. ref 55; cited from earlier work
Caco-2 monolayer = settings: Caco-2 cell model ref 55; cited from earlier work
[8] = cited from earlier work; for Stability improvement compared to ester form: rat plasma, Yang et al. ref 58
α-amylase = biological target: T3, α-amylase (Sus scrofa, UniProt P00690); settings: vs EGCG, Liu et al. ref 37; cited from earlier work
T3 sequence (P00690 16-511): T2 sequence (P00690 16-511)

α-glucosidase [9] = biological target: T1, α-glucosidase; settings: vs EGCG, Liu et al. ref 37; cited from earlier work

N=C(N)NN [AG, Aminoguanidine, reference compound]
Inhibition of fructosamine formation ([1]; 5 mM): 9% | Inhibition of fructosamine formation ([1]; 10 mM): 30% | Inhibition of AGEs ([2]; 5 mM): 43% | Inhibition of AGEs ([2]; 10 mM): 70%

C[C@H]1O[C@H](O[C@H]2[C@H](O)[C@@H](O)[C@@H](O[C@H]3[C@H](O)[C@@H](O)C(O)O[C@@H]3CO)O[C@@H]2CO)[C@H](O)[C@@H](O)[C@@H]1N[C@H]1C=C(CO)[C@@H](O)[C@H](O)[C@H]1O (stereo partly shown) [Acarbose, reference compound]
(IC50 ± SEM) Antioxidant activity (DPPH radical) ([3]; mean ± SEM, triplicate): No activity

CCCCNC(=O)/C=C/c1ccc(O)c(O)c1 [CA4, (E)-3-(3,4-Dihydroxyphenyl)-N-butylacrylamide]
IC50 (α-glucosidase [4]): 38 ± 1.57 µM | IC50 [5]: > 500 µM | IC50 ([3]; mean ± SEM, triplicate): 20.8 ± 0.45 µM

CCCCCCNC(=O)/C=C/c1ccc(O)c(O)c1 [CA6, (E)-3-(3,4-Dihydroxyphenyl)-N-hexylacrylamide]
IC50 (α-glucosidase [4]): 51.5 ± 2.36 µM | IC50 [5]: > 500 µM | IC50 ([3]; mean ± SEM, triplicate): 23.7 ± 0.59 µM

CCCCCCCCNC(=O)/C=C/c1ccc(O)c(O)c1 [CA8, (E)-3-(3,4-Dihydroxyphenyl)-N-octylacrylamide]
IC50 (α-glucosidase [4]): 13.7 ± 0.44 µM | IC50 [5]: > 500 µM | IC50 ([3]; mean ± SEM, triplicate): 24.3 ± 0.58 µM

CCCCCCCCCCNC(=O)/C=C/c1ccc(O)c(O)c1 [CA10, (E)-3-(3,4-Dihydroxyphenyl)-N-decylacrylamide]
IC50 (α-glucosidase [4]): 19.1 ± 0.64 µM | IC50 [5]: > 500 µM | IC50 ([3]; mean ± SEM, triplicate): 23.4 ± 0.77 µM

CCCCCCCCCCCCNC(=O)/C=C/c1ccc(O)c(O)c1 [CA12, (E)-3-(3,4-Dihydroxyphenyl)-N-dodecylacrylamide]
IC50 (α-glucosidase [4]): 17.4 ± 0.87 µM | IC50 [5]: 72.8 ± 1.83 µM | IC50 ([3]; mean ± SEM, triplicate): 16.4 ± 0.48 µM

CCCCCCCCCCCCCCNC(=O)/C=C/c1ccc(O)c(O)c1 [CA14, (E)-3-(3,4-Dihydroxyphenyl)-N-tetradecylacrylamide]
Cytotoxicity (cell viability, MTT) (3T3-L1 cells): no significant cytotoxicity | Inhibition of fructosamine formation ([1]; 5 mM): 33% | Inhibition of fructosamine formation ([1]; 10 mM): 70% | IC50 (α-glucosidase [4]): 1.94 ± 0.06 µM | α-Glucosidase inhibition potency relative to parent CA (α-glucosidase [4]; ratio of IC50 values, vs CA): 6392 times | α-Glucosidase inhibition potency relative to acarbose (α-glucosidase [4]; ratio of IC50 values, vs acarbose): 113 times | IC50 [5]: 27 ± 0.83 µM | Stability under physiological conditions (degradation by LC-MS) [6]: did not exhibit any degradation | Antioxidant activity relative to 15c ([3]; ratio of DPPH IC50 values, vs 15c): 1.2 fold | Antioxidant activity relative to CA ([3]; ratio of DPPH IC50 values, vs CA): 2.5 times | Antioxidant activity relative to Vitamin C ([3]; ratio of DPPH IC50 values, vs Vitamin C): 2.3 fold | IC50 ([3]; mean ± SEM, triplicate): 14 ± 0.38 µM | Inhibition of AGEs ([2]; 5 mM): 44% | Inhibition of AGEs ([2]; 10 mM): 79%

CCCCCCCCCCCCCCCCNC(=O)/C=C/c1ccc(O)c(O)c1 [CA16, (E)-3-(3,4-Dihydroxyphenyl)-N-hexadecylacrylamide]
IC50 (α-glucosidase [4]): 24.8 ± 0.46 µM | IC50 [5]: 58.4 ± 2.68 µM | IC50 ([3]; mean ± SEM, triplicate): 15.1 ± 0.3 µM

O=C(O)/C=C/c1ccc(O)c(O)c1 [CA, Caffeic acid]
Blood glucose lowering effect (C57BL/KsJ-db/db mice): significant blood glucose lowering effect | Bioavailability [7]: 14.70% | Caco-2 monolayer permeability (Caco-2 monolayer): poor | IC50 ([3]; mean ± SEM, triplicate): 34.3 ± 0.52 µM

O=C(/C=C/c1ccc(O)c(O)c1)NCCc1ccccc1 [CAPA, caffeic acid phenethyl amide]
Stability improvement compared to ester form ([8]; 25 °C): 118 fold | Stability improvement compared to ester form ([8]; 37 °C): 77 fold

O=C(/C=C/c1ccc(O)c(O)c1)OCCc1ccccc1 [CAPE, caffeic acid phenethyl ester]
Stability in rat plasma ([8]; esterases ref 57): rapid decomposition

O=C1O[C@H]([C@@H](O)CO)C(O)=C1O [Vitamin C, L-ascorbic acid, reference compound]
(IC50 ± SEM) α-Glucosidase inhibition (α-glucosidase [4]; mean ± SEM, triplicate): No activity | (IC50 ± SEM) α-Amylase inhibition ([5]; mean ± SEM, triplicate): No activity | IC50 ([3]; mean ± SEM, triplicate): 32.7 ± 0.47 µM

EGCG palmitate
α-Amylase inhibition better than EGCG (α-amylase): 4.5 times | α-Glucosidase inhibition better than EGCG (α-glucosidase [9]): 52 times
